Results: ChEMBL document CHEMBL1140336, “Synthesis, structure-activity relationships, and biological evaluation of fatty alcohol phosphates as lysophosphatidic acid receptor ligands, activators of PPARgamma, and inhibitors of autotaxin” (J Med Chem, 2005)

Experiments:
[1] = target: T1, Lysophosphatidic acid receptor 3 (Homo sapiens, UniProt Q9UBY5); test: Inhibition of LPA-induced calcium transients in RH7777 rat hepatoma cells expressing LPA3 receptor; No effect; format: functional, cell-based
T1 sequence (Q9UBY5 whole entry): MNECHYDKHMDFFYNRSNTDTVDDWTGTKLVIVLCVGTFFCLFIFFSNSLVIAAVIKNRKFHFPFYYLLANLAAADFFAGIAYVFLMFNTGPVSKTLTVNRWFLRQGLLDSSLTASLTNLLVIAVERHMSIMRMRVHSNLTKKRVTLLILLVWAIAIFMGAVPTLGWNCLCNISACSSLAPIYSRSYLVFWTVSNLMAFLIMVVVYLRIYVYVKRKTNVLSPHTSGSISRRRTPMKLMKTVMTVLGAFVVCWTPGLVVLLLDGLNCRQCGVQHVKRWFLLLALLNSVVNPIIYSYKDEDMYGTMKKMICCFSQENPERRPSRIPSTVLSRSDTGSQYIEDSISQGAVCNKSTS
Procedure, shortened: (§1)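 Fura-2 Ca2+ assay. RH7777 cells stably expressing LPA1, LPA2 or LPA3, or PC-3 cells (endogenous LPA1-3), seeded at 50000 cells/well on poly-D-lysine and grown overnight. Serum-starved in modified Krebs, pH 7.4, for 6-8 h (PC-3: 12 h), then Fura-2 AM loaded for 35 min. Compound added at 15 s; wells read 80-120 s. Transient taken as peak minus baseline 340/380 ratio. Antagonism: LPA 18:1 coapplied; highest concentration 30 μM.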

[2] = Percent maximal efficacy in PC-3 cells; format: functional, Homo sapiens
Procedure, shortened: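 PC-3 human prostate cancer cells, which express LPA1-3 endogenously, 50000 cells/well. Serum-starved 12 h in modified Krebs, loaded with Fura-2 AM, read in a FlexStation. Ca2+ transient = 340/380 ratio peak minus baseline. Agonism (Emax as % of maximal LPA 18:1 response) and inhibition of LPA-induced transients were measured.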

[3] = target: T1, Lysophosphatidic acid receptor 3; test: Inhibition of LPA-induced calcium transients in RH7777 rat hepatoma cells expressing LPA3 receptor; format: functional, cell-based; procedure, shortened: as §1
[4] = target: T2, Lysophosphatidic acid receptor 1 (Homo sapiens, UniProt Q92633); test: (§2) Inhibition of LPA-induced calcium transients in RH7777 rat hepatoma cells expressing LPA1 receptor; No effect; format: functional, cell-based
T2 sequence (Q92633 whole entry): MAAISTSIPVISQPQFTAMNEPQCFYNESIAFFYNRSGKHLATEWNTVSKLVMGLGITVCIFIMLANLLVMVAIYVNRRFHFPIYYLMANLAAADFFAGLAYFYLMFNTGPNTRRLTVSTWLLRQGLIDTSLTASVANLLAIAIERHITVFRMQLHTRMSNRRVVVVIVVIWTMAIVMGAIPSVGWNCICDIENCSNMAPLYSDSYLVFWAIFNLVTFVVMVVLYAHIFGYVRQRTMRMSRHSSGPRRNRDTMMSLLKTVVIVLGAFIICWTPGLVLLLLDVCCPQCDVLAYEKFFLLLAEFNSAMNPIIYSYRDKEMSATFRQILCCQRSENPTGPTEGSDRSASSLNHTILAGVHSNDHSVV

PC-3 = test: Inhibitory concentration against LPA expressed in PC-3 cells; Weak antagonist; format: functional, cell-based, Homo sapiens; procedure, shortened: as §1
[5] = target: T3, Lysophosphatidic acid receptor 2 (Homo sapiens, UniProt Q9HBW0); test: Inhibition of LPA-induced calcium transients in RH7777 rat hepatoma cells expressing LPA2 receptor; format: functional, cell-based
T3 sequence (Q9HBW0 whole entry): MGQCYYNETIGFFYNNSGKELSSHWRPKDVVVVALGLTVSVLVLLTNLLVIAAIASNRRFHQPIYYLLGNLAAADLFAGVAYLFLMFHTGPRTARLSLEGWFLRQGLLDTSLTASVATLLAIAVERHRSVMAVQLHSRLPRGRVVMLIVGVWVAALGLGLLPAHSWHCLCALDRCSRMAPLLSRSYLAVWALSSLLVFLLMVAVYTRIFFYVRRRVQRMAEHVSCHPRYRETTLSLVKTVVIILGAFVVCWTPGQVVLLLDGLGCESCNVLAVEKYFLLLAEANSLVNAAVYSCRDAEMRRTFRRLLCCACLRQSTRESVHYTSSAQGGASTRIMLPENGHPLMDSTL

[6] = target: T1, Lysophosphatidic acid receptor 3; test: Binding affinity for Lysophosphatidic acid receptor 3 expressed in RH7777 rat hepatoma cells; format: cell-based; procedure, shortened: as §1
[7] = target: T3, Lysophosphatidic acid receptor 2; test: Inhibition of LPA-induced calcium transients in RH7777 rat hepatoma cells expressing LPA2 receptor; No effect; format: functional, cell-based; procedure, shortened: as §1
[8] = target: T2, Lysophosphatidic acid receptor 1; test: as §2; format: functional, cell-based; procedure, shortened: as §1; remark: listed apart in the source

CCCCCCCCCCCCCCCC(=O)N[C@@H](Cc1ccc(OP(=O)(O)O)cc1)C(=O)O
EC50 [1]: Not Active
Emax [2]: 25%
IC50 [3]: 5.57 µM
IC50 [4]: Not Active
IC50 (PC-3): Partial antagonist
EC50 [5]: ~11 µM
Ki [6]: 2.33 µM
IC50 [7]: Not Active
EC50 [8]: Not Active
